Measurements from ChEMBL document CHEMBL4138218, “Potent aromatase inhibitors and molecular mechanism of inhibitory action” (Eur J Med Chem, 2018).

Columns and labels:
MCF7 = assay: Cytotoxicity against human MCF7 cells after 48 hrs by MTT assay; type: cell-based; conditions: MCF7, 48 h
In short: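 MCF-7 cells in DMEM with 10% FBS and 1% penicillin-streptomycin at 37 °C, 5% CO2. Seeded at 4,000 cells/well and left overnight, then exposed to a range of concentrations for 48 h. Medium replaced with fresh medium containing MTT (5 mg/ml) for 4 h, formazan dissolved in DMSO, absorbance read at 490 nm. IC50 computed from the curves.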

Aromatase = target: T1, Aromatase (Homo sapiens, UniProt P11511); assay: Inhibition of human aromatase using androstenedione as substrate and NADPH preincubated for 24 hrs followed by substrate addition measured after 24 hrs by ELISA
T1 sequence (P11511 whole entry): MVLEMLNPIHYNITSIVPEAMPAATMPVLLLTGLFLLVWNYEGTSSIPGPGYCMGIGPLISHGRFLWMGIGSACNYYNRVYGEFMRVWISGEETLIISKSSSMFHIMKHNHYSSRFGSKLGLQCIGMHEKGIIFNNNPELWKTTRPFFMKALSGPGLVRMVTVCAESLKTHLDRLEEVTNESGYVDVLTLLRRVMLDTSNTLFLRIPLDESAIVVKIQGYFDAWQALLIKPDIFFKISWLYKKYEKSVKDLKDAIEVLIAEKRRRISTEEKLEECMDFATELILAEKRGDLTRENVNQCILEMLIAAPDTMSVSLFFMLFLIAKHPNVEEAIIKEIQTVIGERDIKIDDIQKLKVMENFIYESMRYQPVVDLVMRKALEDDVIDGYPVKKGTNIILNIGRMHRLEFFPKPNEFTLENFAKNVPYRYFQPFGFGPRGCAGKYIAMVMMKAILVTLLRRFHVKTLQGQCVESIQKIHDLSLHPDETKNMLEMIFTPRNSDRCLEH
In short: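 Enzyme was a microsomal pellet from human placenta: tissue homogenized in TES buffer (20 mM TES, 1 mM EDTA, 0.15 M KCl, 0.1 mM PMSF, pH 7.4), spun at 10,000 g for 25 min then 100,000 g for 75 min at 4 °C, resuspended with 0.25 M sucrose, stored at −80 °C. Androstenedione substrate with NADPH; estrone quantified by ELISA against a standard curve. Triplicates, mean IC50.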

IC50 (Aromatase) [µM]	Structure (SMILES)	IC50 (MCF7) [µM]
0.208	Clc1ccc(-c2[nH]c3cc(Cl)ccc3c2Cn2cncn2)cc1	382
0.0829	Fc1ccc2c(Cn3ccnc3)c(-c3ccc(Cl)cc3)[nH]c2c1	45
0.0969	Fc1ccc(-c2[nH]c3cc(Cl)ccc3c2Cn2cncn2)cc1	625
0.0323	Fc1ccc(-c2[nH]c3cc(Cl)ccc3c2Cn2ccnc2)cc1	41.5
2.64	Clc1ccc(-c2[nH]c3cc4c(cc3c2Cn2ccnc2)OCO4)cc1	> 1000
0.109	COc1ccc2c(Cn3ccnc3)c(-c3ccc(F)cc3)[nH]c2c1	> 1000
0.0361	COc1ccc(-c2[nH]c3cc(F)ccc3c2Cn2ccnc2)cc1	> 1000
0.261	Clc1ccc(-c2[nH]c3cc(Cl)ccc3c2Cn2ccnc2)cc1	> 1000
0.217	Fc1ccc2c(Cn3cncn3)c(-c3ccc(Cl)cc3)[nH]c2c1	> 1000
0.0512	Fc1ccc(-c2[nH]c3cc(F)ccc3c2Cn2ccnc2)cc1	83.2
1.06	COc1ccc2c(Cn3ccnc3)c(-c3ccc(Cl)cc3)[nH]c2c1	> 1000
0.277	COc1ccc(-c2[nH]c3cc(Cl)ccc3c2Cn2ccnc2)cc1	> 1000

The next lines start with the molecule.

Structure (SMILES)	IC50 (Aromatase) [µM]	IC50 (MCF7) [µM]
Fc1ccc(-c2[nH]c3cc(F)ccc3c2Cn2cncn2)cc1	0.0544	> 1000
Fc1ccc(-c2[nH]c3cc4c(cc3c2Cn2ccnc2)OCO4)cc1	0.211	> 1000
COc1ccc(-c2[nH]c3cc(Cl)ccc3c2Cn2cncn2)cc1	0.196	14.4
Clc1ccc(-c2[nH]c3cc4c(cc3c2Cn2cncn2)OCO4)cc1	0.677	354
N#Cc1ccc(C(c2ccc(C#N)cc2)n2cncn2)cc1 [LETROZOLE]	–	4.73
COc1ccc2c(Cn3cncn3)c(-c3ccc(F)cc3)[nH]c2c1	0.238	12.2
Fc1ccc(-c2[nH]c3cc4c(cc3c2Cn2cncn2)OCO4)cc1	0.0583	334
COc1ccc(-c2[nH]c3cc(F)ccc3c2Cn2cncn2)cc1	0.0141	325
COc1ccc2c(Cn3cncn3)c(-c3ccc(Cl)cc3)[nH]c2c1	7.77	612
